In ChEMBL document CHEMBL4219179, “Small-molecules that bind to the ubiquitin-binding motif of REV1 inhibit REV1 interaction with K164-monoubiquitinated PCNA and suppress DNA damage tolerance” (Bioorg Med Chem, 2018):
Active and inactive are the calls of the source. The calls are words filed in the database; no cut-off is given here.

Experiments:
[1] = Solubility of the compound in sodium phosphate buffer at pH 7; type: physicochemical
[2] = target: T1, DNA repair protein REV1 (Homo sapiens) (UniProt Q9UBZ9); assay: Binding affinity to recombinant human REV1 UBM1/UBM2 domain (137 residues) expressed in Escherichia coli BL21(DE3) assessed as increase in NOE peaks at 200 uM by STD NMR spectral analysis
T1 sequence (whole entry): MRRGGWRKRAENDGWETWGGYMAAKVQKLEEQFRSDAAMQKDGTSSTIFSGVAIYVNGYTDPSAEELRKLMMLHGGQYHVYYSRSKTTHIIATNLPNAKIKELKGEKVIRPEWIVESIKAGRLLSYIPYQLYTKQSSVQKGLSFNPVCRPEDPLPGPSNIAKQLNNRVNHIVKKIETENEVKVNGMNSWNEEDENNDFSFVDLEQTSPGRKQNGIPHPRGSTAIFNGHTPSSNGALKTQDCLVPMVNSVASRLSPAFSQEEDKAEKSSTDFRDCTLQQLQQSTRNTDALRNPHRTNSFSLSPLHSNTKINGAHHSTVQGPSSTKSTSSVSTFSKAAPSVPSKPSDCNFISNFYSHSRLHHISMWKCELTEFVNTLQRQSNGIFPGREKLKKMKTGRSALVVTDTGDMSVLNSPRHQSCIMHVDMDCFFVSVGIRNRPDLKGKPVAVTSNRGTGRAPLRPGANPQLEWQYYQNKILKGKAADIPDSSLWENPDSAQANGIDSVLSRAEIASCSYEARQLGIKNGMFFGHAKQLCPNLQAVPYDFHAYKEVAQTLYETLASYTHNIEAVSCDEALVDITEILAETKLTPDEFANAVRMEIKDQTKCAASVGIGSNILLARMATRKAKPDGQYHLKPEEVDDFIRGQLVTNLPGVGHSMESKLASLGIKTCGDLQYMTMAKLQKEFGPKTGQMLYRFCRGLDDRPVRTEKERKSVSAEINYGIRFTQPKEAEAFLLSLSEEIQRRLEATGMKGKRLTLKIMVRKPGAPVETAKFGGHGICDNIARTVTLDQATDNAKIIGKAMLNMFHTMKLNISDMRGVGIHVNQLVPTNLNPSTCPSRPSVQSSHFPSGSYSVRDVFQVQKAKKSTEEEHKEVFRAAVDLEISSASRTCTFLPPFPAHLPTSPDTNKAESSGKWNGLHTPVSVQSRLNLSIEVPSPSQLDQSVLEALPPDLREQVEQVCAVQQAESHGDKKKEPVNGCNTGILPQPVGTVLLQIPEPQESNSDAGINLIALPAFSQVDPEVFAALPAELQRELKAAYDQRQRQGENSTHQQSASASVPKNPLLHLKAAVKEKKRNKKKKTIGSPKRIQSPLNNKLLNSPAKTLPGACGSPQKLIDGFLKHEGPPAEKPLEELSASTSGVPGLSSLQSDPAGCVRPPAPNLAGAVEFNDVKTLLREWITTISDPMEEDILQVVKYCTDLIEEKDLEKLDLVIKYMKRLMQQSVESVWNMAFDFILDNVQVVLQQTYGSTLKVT
Procedure, shortened: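 STD NMR at 280 K with 10 µM protein and 200 µM compound. Saturation by a train of 30 ms Gaussian pulses for 4 s, on resonance at 0 ppm and off resonance at -40 ppm; 256 on/off FIDs recorded. REV1 UBM1-UBM2 expressed as for REV1 (His-tagged, Ni-NTA), tag removed by […].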

[3] = target: T1, DNA repair protein REV1 (Homo sapiens); assay: Binding affinity to recombinant human REV1 UBM2 domain assessed as chemical shift perturbations on alpha-helix at REV1 UBM2 to compound molar ratio of 1:10 by [1H,15N]-HSQC NMR spectral analysis
Procedure, shortened: (§1)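 15N-labeled REV1 UBM2 in 20 mM sodium phosphate pH 7.0, 100 mM NaCl, titrated at protein:compound ratios 1:2, 1:4, 1:6, 1:8 and 1:10. 1H and 15N shifts of displaced peaks tracked at each point; weighted average shift δav(NH) = [(δH² + (δN/5)²)/2]^1/2 per backbone amide.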

U2OS [4] = assay: Cytotoxicity against human U2OS cells expressing EGFP-tagged REV1 (unknown origin) at 150 uM; type: cell-based
[5] = Inhibition of biotin/Avi-tagged UbPCNA binding to recombinant human N-terminal His-tagged REV1 deletion mutant BRCT/UBM1/UBM2 domain expressed in Escherichia coli BL21(DE3) measured after 1 hr by AlphaScreen assay
Procedure, shortened: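 AlphaScreen with 200 nM biotin-AviTag-Ub-PCNA (enzymatically K164-ubiquitinated) and 40 nM N-His REV1 in PBS pH 7.4, 0.1% BSA, 0.05% Tween-20, with serial compound dilutions. Ni-chelate acceptor beads added, streptavidin donor beads after 1 h, read 1 h later; dose-response fitted on final concentrations.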

[6] = target: T1, DNA repair protein REV1 (Homo sapiens); assay: Binding affinity to recombinant human REV1 UBM2 domain assessed as chemical shift changes by [1H,15N]-HSQC NMR spectral analysis; procedure, shortened: as §1
[7] = target: T1, DNA repair protein REV1 (Homo sapiens); assay: (§2) Inhibition of REV1 in human U2OS cells assessed as potentiation of 4-hydroxycyclophosphamide-induced cytotoxicity by measuring reduction in colony formation at 75 uM incubated for 24 hrs after 24 hrs 4-hydroxycyclophosphamide-exposure followed by culture medium replacement with fresh medium and measured after 7 days by crystal violet staining based assay relative to control; type: cell-based
Procedure, shortened: (§3)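 U2OS cells, 300 per well, settled overnight, then given cisplatin or 4-hydroxycyclophosphamide at the stated final level. After 24 h, compound or DMSO added; medium replaced after another 24 h and cells grown 7 days. Formaldehyde fixation, 0.5% crystal violet staining, colonies of more than ~40 cells counted; triplicates, survival set to 1 for vehicle (saline for cisplatin, DMSO for 4-HC).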

[8] = target: T1, DNA repair protein REV1 (Homo sapiens); assay: as §2, with “cisplatin-induced” for “4-hydroxycyclophosphamide-induced”, “cisplatin exposure” for “4-hydroxycyclophosphamide-exposure”; type: cell-based; procedure, shortened: as §3
U2OS [9] = assay: Cytotoxicity against human U2OS cells assessed as reduction in colony formation at 75 uM incubated for 24 hrs followed by culture medium replacement with fresh medium and measured after 7 days by crystal violet staining based assay relative to control; type: cell-based; procedure, shortened: as §3
[10] = target: T1, DNA repair protein REV1 (Homo sapiens); assay: Inhibition of UbPCNA binding to EGFP-tagged REV1 (unknown origin) expressed in human U2OS cells assessed as reduction in cisplatin-induced recruitment of EGFP-REV1 to PCNA foci on chromatin at 150 uM treated after 3.5 hrs cisplatin exposure and measured 6 hrs after post dose by immunostaining based confocal microscopic analysis; type: cell-based
Procedure, shortened: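 U2OS cells transfected with pEGFP-REV1. Two days later, 33 µM cisplatin for 3.5 h, then released into DMSO or 150 µM compound for 6 h. CSK/Triton pre-extraction, PFA fixation, methanol, PCNA (PC10) immunostain, confocal imaging. Pearson coefficient of PCNA vs REV1 per DAPI-defined nucleus; n=32–37 cells, two-tailed t-test.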

[11] = target: T1, DNA repair protein REV1 (Homo sapiens); assay: Inhibition of REV1 in human WTK1 cells assessed as suppression of 0 to 128 J/m2 UV light-induced HPRT gene mutation by measuring reduction in number of resistant clones at 150 uM dosed Immediately following UVC treatment and measured after 21 hrs
Procedure, shortened: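 WTK-1 cells cleansed (CHAT, then THC) and conditioned in horse serum; 2×10^6 cells given UVC 0–128 J/m², then DMSO or 150 µM compound for 21 h. Survival plated at 1.6 cells/well (PE0, PE6). After 5 days' expression, 5,000 cells/well in 0.5 µg/mL 6-thioguanine; colonies scored after 11–12 days; mutation frequency normalized to plating efficiency.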

[12] = target: T1, DNA repair protein REV1 (Homo sapiens); assay: Inhibition of REV1 in human HeLa cells assessed as reduction in 2.5 J/m2 UV light-induced cyclopyrimidine dimer removal at 150 uM by epi-fluorescence microscopic analysis; type: cell-based
Procedure, shortened: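 HeLa cells on coverslips given 0 or 2.5 J/m² UVC (254 nm), then DMSO or 150 µM compound. Fixed at time points up to 24 h, denatured in 2 M HCl and stained with anti-CPD (TDM-2). Epifluorescence mean green intensity per DAPI-defined nucleus; two-tailed t-test.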

solubility [1] | Activity [3] | IC50 [5] [µM] | Activity [6] | inhibition [10] | inhibition [11] | inhibition [12] | SMILES | Activity [2] | Activity (U2OS [4]) | fold change (FC) [7] | fold change (FC) [8] | fold change (FC) (U2OS [9])
Soluble | Active | 9.7 | Dose-dependent effect | – | – | – | Cl.O=C(CCc1cc(I)c(Oc2ccc(O)cc2)c(I)c1)N1CCNCC1 | Active | Toxic | – | – | –
Insoluble | – | 3.4 | – | Active | Active | Active | O=C1CN(C(=O)CCc2cc(I)c(Oc3ccc(O)cc3)c(I)c2)CCN1 | Active | – | 10 | 10 | 2
